The target in one series is Cytochrome P450 2C19 (Homo sapiens, UniProt P33261). The series is described as follows: Inhibition of human CYP2C19 by microtiter plate assay. It is filed as ADME.
Series [1] in a line: Metabolic stability in human liver microsomes at 1 uM by HPLC. The following applies: read-out: Stability. It is filed as ADME, Microsome. In a few lines: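 Test compound was incubated with liver microsomes for 30 min. Stability is expressed as the percentage of parent compound remaining at the end of incubation.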
The target of another series is Cytochrome P450 3A4 (Homo sapiens, UniProt P08684). The series is described as follows: Inhibition of human CYP3A4 by microtiter plate assay. It is filed as ADME.
Sequence of Cytochrome P450 3A4 (P08684 whole entry): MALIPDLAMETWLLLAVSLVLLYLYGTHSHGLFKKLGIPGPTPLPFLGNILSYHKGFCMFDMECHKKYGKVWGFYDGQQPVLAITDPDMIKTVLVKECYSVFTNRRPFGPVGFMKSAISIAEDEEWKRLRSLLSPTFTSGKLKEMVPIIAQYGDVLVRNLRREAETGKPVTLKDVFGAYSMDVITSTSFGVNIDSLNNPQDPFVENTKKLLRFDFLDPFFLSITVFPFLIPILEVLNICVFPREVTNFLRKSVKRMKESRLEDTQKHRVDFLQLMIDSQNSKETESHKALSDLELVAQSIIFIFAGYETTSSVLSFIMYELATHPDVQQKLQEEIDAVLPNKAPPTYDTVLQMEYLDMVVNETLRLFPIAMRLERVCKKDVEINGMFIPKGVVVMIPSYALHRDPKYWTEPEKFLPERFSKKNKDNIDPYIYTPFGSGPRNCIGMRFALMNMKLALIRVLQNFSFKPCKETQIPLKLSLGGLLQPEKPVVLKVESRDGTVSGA
Series [2] deals with T1, B2 bradykinin receptor (Homo sapiens, UniProt P30411).
T1 sequence (P30411 whole entry): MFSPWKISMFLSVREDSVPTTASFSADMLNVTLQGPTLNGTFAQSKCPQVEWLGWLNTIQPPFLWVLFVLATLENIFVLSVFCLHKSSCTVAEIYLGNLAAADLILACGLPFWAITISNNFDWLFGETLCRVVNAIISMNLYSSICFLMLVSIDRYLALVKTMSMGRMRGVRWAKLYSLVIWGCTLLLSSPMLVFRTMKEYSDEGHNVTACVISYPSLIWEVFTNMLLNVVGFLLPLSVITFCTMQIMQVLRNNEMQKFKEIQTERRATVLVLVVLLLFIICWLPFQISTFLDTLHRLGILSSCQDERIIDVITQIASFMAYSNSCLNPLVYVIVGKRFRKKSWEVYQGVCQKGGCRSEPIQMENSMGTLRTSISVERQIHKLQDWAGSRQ
Nature of the series: Displacement of [3H]bradykinin from human recombinant B2 receptor expressed in HEK293 cells. It is filed as cell-based. For orientation: Loss of bound radioactivity is the signal in a displacement assay; it reports binding, not function.

The target in series [3] is T1, B2 bradykinin receptor. Nature of the series: Antagonist activity at B2 receptor in human HF15 cells assessed as inhibition of bradykinin-induced calcium mobilization. It counts as functional, cell-based. (In general: Calcium flux is commonly read through the fluorescence of an indicator in the cells.)
The nature of series [4]: Clearance in Wistar rat at 1 mg/kg, iv or 1 mg/kg, po. It counts as ADME, organism-based. The conditions noted are these: in vivo.
Series [5] is described as follows: Terminal half life in Wistar rat at 1 mg/kg, iv or 1 mg/kg, po. The following applies: in vivo, read-out: beta t1/2. It is filed as ADME, organism-based.
The nature of series [6]: Oral bioavailability in Wistar rat at 1 mg/kg. The conditions noted are these: in vivo. It is filed as ADME, organism-based.

SMILES strings stand for the structures.

Sequence of Cytochrome P450 2C19 (P33261 whole entry): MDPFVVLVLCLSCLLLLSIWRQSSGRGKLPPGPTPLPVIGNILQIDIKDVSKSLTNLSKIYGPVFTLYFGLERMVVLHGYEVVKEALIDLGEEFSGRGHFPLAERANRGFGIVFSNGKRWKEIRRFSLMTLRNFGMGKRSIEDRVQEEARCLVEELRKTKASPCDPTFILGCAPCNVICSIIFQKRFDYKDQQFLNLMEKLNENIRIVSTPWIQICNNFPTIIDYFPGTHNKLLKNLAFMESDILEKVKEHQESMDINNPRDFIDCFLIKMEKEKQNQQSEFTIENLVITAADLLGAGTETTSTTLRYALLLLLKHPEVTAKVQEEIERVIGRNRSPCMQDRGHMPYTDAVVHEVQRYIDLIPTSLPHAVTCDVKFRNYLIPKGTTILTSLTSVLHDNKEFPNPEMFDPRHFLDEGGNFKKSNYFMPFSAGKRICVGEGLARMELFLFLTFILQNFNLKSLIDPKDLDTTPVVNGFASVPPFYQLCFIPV

For orientation: IC50 means the midpoint of a concentration-inhibition curve. As usually defined, the bioavailability is dose-corrected exposure relative to a reference, in per cent. Lower therefore signals little systemic uptake. On to `Cc1cc(-c2[nH]ncc2C)c2cccc(OCc3c(C)ccnc3Cn3cccc(C(F)(F)F)c3=O)c2n1`, for which the IC50 at Cytochrome P450 2C19 is more than 5000 nM; at Cytochrome P450 3A4 it was 3800 nM; at B2 bradykinin receptor [2], 8.7 nM; on B2 bradykinin receptor [3] it was 1.1 nM. Moreover, in series [1], the remaining at 1 µM was found to be 21%. Also, in series [4], the clearance is 21 mL/min/kg. For the same molecule, the half-life in series [5] is 1.12 h. In series [6], this molecule displayed a bioavailability of more than 17%.

For the origin of these results see ChEMBL document CHEMBL1158465, “Novel small molecule bradykinin B2 receptor antagonists” (J Med Chem, 2009).
